Consider three compounds from ChEMBL document CHEMBL1127811, “Inhibitors of cholesterol biosynthesis. 2. Hypocholesterolemic and antioxidant activities of benzopyran and tetrahydronaphthalene analogues of the tocotrienols” (J Med Chem, 1994).

Molecules are shown by their SMILES.

A short description of data set [1]: Oxidation potential assay as cyclic voltametry; not electrochemically active within scan range. Type of data set: functional.
For data set [2], the target named is T1, 3-hydroxy-3-methylglutaryl-coenzyme A reductase (Homo sapiens) (UniProt P04035).
T1 sequence (whole entry): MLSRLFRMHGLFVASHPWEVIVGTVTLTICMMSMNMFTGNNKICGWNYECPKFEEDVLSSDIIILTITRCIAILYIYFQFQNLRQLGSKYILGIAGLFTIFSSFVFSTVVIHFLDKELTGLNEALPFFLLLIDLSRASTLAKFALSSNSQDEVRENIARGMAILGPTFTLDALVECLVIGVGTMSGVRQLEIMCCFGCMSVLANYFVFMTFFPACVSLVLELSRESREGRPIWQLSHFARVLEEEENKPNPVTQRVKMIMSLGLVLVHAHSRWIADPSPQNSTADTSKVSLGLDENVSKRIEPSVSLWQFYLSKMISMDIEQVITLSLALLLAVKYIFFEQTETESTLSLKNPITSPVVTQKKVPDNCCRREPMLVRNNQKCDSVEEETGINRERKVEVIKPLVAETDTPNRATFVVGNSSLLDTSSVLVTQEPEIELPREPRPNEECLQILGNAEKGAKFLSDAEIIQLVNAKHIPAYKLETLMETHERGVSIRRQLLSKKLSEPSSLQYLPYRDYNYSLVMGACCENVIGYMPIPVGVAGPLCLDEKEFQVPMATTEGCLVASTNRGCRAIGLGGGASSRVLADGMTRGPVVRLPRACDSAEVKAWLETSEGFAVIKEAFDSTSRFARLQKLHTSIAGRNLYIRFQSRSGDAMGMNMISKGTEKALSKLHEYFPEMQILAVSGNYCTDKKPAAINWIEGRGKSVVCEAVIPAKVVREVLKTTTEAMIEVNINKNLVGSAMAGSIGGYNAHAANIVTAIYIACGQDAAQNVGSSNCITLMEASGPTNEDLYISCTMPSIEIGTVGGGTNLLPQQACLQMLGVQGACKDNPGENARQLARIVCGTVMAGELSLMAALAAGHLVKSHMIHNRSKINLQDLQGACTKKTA
Nature of the data set: In vitro suppression of HMG-CoA reductase (HMGR) in Hep G2 cells. Type of data set: cell-based. More on the design: concentration or dose not given beside the values. Conditions: HepG2, concentration not given here. The procedure, abridged: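 HepG2 cells treated 4 h with compound at 10 μM, DMSO vehicle controls. HMG-CoA reductase activity assayed in microsomal fraction isolated at end of incubation. Mean % suppression vs controls, SD ≤ ±10%, n ≥ 8.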

The next data set has as its system HepG2. Put plainly: In vitro inhibition of cholesterol biosynthesis in Hep G2 cells. Format: functional, Homo sapiens. Also noted: concentration or dose not given beside the values. An outline of the steps: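 HepG2 human hepatoma cells incubated 4 h with compound at 10 μM, DMSO vehicle controls. Mean % inhibition vs controls, SD ≤ ±10%, n ≥ 8.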
For data set [3], the species on record is Gallus gallus. Nature of the data set: (§1) Hypocholesterolemic activity in 6-week old male mormocholesterolemic chickens using experiment 2. Type of data set: functional. An outline of the steps: (§2)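 Six-week-old male chickens fed corn-soybean control diet with test compound at 50 ppm. Birds fasted 36 h, then refed 48 h before sacrifice. Serum total, LDL and HDL cholesterol and triglycerides measured (mg/100 mL), HDL/total ratio computed. Means ± SD, n = 6–12 per group, also as % of control. Significance p < 0.01 within each study.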

The species entered for data set [4] is Gallus gallus. The data set is described as §1. Type of data set: functional. An outline of the steps:
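Male chickens, 6 weeks old. Test compound mixed at 50 ppm into a corn-soybean control diet; controls get the diet alone. After the feeding period, birds are fasted 36 h and refed 48 h before sacrifice. Serum total, LDL and HDL cholesterol (mg/100 mL) and triglycerides measured; expressed as mean ± SD and percent of control, n = 6–12 per group.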
This is another data set of the same source.

For data set [5], the species on record is Gallus gallus. Nature of the data set: Ratio of HDL/total cholesterol value. Format: functional. An outline of the steps:
as §2

Data set [6] can be described thus: Compound oxidation potential using cyclic voltametry. Format: ADME.

For the compound `CC(C)=CCC/C(C)=C/CC/C(C)=C/CCC1(C)CCc2ccccc2O1` (stereo unspecified), the Potential result in data set [1] is “Not electrochemically active”. In addition, the inhibition (as a rule, the share of the control response that was lost under treatment) in data set [2] was 0%. The Inhibition – broadly, the drop in the measured response relative to a control, in per cent – with HepG2 is on record as 45%.

In the case of `CC(C)=CCC/C(C)=C/CC/C(C)=C/CCC1CCc2cc(O)ccc2O1` (stereo unspecified), in the data set listed under Gallus gallus [3], the HDL cholesterol is 86 mg 100ml-1, the Total cholesterol is recorded as 118 mg 100ml-1 and the Triglycerides is on record as 81 mg 100ml-1. The LDL cholesterol in the data set listed under Gallus gallus [4] is reported as 23 mg 100ml-1. The Inhibition in the data set with HepG2 came to 71%. In addition, in the data set listed under Gallus gallus [5], the Ratio is recorded as 0.73.

In the data set filed under Gallus gallus [3], `CC(C)=CCC/C(C)=C/CC/C(C)=C/CCC1(C)CCc2cc(O)ccc2C1` (stereo unspecified) yielded an HDL cholesterol of 85 mg 100ml-1, a Total cholesterol of 125 mg 100ml-1 and a Triglycerides of 86 mg 100ml-1. This compound also registered an LDL cholesterol in the data set filed under Gallus gallus [4] of 28 mg 100ml-1. This compound gave an Inhibition with HepG2 of 58%. Also, in data set [6], the Potential was found to be 1.48. Moreover, the Ratio in the data set filed under Gallus gallus [5] is on record as 0.68.
